Source: PubChem BioAssay (several laboratories)
Rows were chosen to be rich in hits. Some 3.9% of all compounds tested hit in one or more screens of this group.
SR-BI DiI-HDL act = enhances SR-BI lipid uptake from DiI-HDL; CHO ldlA[mSR-BI] cells, DiI-HDL uptake fluorescence, 3 h; 100 = double the neutral-control signal; activation, % at 12.5 µM; 320,000 compounds, 0.096% hits;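 active means mean replicate activation of at least 60% and every replicate at or above 60%; inconclusive means mean or all-replicate condition met, but not both; inactive means mean below 60% and not all replicates reaching 60%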;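 further: 0% = median plate neutral-control signal and 100% = twice that signal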
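Material: SR-BI-overexpressing, LDLR-lacking CHO cells; schedule: compound exposure 3 h, 37 °C; reagent: DiI-labelled HDL at 10 µg/mL final; technique: bottom-read fluorescence, 550/595 nm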
ABCB6 inh 2 = blocks the human ABCB6 transporter | 360,000 compounds, 0.19% hits | K562-ABCB6 porphyrin accumulation, flow cytometry, 1 h; stronger effect = lower value | fluorescence ratio to DMSO, % at 10 µM | AID 602162;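 active means fluorescence ratio to DMSO below 75%, the collection mean minus 3 SD; inconclusive means too few cells collected in the well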;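 further: signal is porphyrin accumulated inside mitochondria; 100% equals median channel fluorescence of DMSO control wells; lower ratio means ABCB6 inhibition with less porphyrin fluorescence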
HIF activator = HIF pathway transcriptional activation; U2OS HRE-luciferase reporter, luminescence; normalized: DMSO 0%, desferrioxamine 100%; activation, % at 7.5 µM (by protocol); 300,000 compounds, 0.32% hits; AID 1910;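 active means mean activation of at least 10% of the iron chelator positive control signal, with at least half of replicates also reaching 10%; inconclusive means mean and replicate majority disagree about reaching 10%; inactive means mean and most replicates under 10%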
FXN GAA850 act = increases GAA850 frataxin promoter reporter activity; HEK293 lucGAA850 FXN promoter luciferase reporter, 24 h; percent of 10 µM SAHA response; activation, % at 6 µM; 360,000 compounds, 0.56% hits; AID 540364;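 active means activation above the average of all compounds screened plus 3 SD, cutoff fixed separately per campaign, cut at about 7.5% in these data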;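 further: 0% = DMSO wells and 100% = 10 µM SAHA wells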
AHR activator = activators of human aryl hydrocarbon receptor. P35869. AHR-responsive luciferase reporter cells, luminescence. activation, % at 5 µM. 320,000 compounds, 2.5% hits; in the data active means activation above about 47%;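 further: 0% = vehicle wells and 100% = reference agonist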
SR-BI DiI inh = mouse SR-BI HDL lipid transfer inhibition; ldlA[mSR-BI] CHO cells, DiI-HDL uptake fluorescence, 3 h; 320,000 compounds, 0.96% hits; AID 488896; inhibition, % at 12.5 µM;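 active means mean replicate inhibition of at least 70% and a set share of replicates each scoring 70 or more; inconclusive means meets just one of the two criteria; inactive means fails both criteria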;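 further: 0% = median of neutral control wells and 100% = median of positive control wells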
Target sequence (Q61009 whole entry, looked up): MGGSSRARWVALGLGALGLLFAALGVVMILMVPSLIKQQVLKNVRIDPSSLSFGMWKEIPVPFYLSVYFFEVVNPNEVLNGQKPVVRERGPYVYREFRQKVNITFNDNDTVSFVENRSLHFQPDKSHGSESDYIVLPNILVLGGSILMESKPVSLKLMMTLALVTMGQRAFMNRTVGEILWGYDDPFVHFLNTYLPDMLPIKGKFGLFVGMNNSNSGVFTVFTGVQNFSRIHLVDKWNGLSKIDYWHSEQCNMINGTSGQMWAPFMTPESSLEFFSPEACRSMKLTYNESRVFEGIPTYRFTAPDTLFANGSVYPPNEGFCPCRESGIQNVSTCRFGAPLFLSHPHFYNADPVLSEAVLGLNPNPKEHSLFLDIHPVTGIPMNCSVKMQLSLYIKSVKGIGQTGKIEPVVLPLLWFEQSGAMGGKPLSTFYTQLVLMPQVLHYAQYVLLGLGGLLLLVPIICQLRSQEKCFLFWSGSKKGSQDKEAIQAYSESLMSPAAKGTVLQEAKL
DiI quencher = counter-screen for SR-BI lipid transfer inhibitors: DiI fluorescence quenchers. cell-free DiI-HDL fluorescence quenching, 30 min. AC50, µM (titrated, usually from 35 µM), for inactives: at the top dose activity change, negative = quenching. 470 compounds, 20% hits. shares compounds with SR-BI DiI inh;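 active means quenching, a falling signal, with AC50 below a set limit tied to the top valid dose, actives reach about 32 µM in these data; inconclusive means no clear call, values can overlap the other calls; inactive means rising signal, and the rest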
Active calls of the source: *; ? = inconclusive; · = no result shown.

SMILES | SR-BI DiI-HDL act | ABCB6 inh 2 | HIF activator | FXN GAA850 act | AHR activator | SR-BI DiI inh | DiI quencher
COc1ccccc1C(=O)NCCn1cc(SCC(=O)Nc2nnc(C)s2)c2ccccc21 | -44 | 93 | -9 | -2 | 4 | 44 | 0%
O=C(NCCn1cc(SCc2ccccc2)c2ccccc21)c1c(F)cccc1F | -71 | ? | 1 | 1 | 5 | ? | -12%
CC(=O)c1ccc(-c2ccc(C(=O)Nc3nc(C)c(C(C)=O)s3)o2)cc1 | -50 | 92 | · | 0 | 11 | 50 | -4%
Cc1ccc(NS(=O)(=O)c2ccc(C(=O)NNC(=O)c3ccccc3O)cc2)cc1 | -120 | 97 | 0 | -1 | 19 | 120* | 0.46µM*
CCOC(=O)C1CCCN(C(=O)c2cc(COc3ccc(C)nc3)on2)C1 (centres undefined) | 15 | 81 | 3 | 2 | · | -15 | -1%
CC(=O)Nc1ccc(C=NN=C2c3ccccc3-c3ccccc32)cc1 | -55 | 100 | · | 2 | · | 55 | ·
O=C(NCc1ccccn1)C1CCCN(S(=O)(=O)c2cccc3nsnc23)C1 (centres undefined) | -6 | 93 | 0 | 0 | 2 | 6 | ·
COc1ccc(CCNC(=O)c2ccc3c(c2)N(Cc2ccc(F)cc2)CCS3)c(OC)c1 | -82 | 100 | 0 | 1 | 10 | 82* | -12%
O=C(Nc1nnc(Cc2c[nH]c3ccccc23)s1)c1ccc(Cl)cc1Cl | -15 | 106 | 0 | 3 | 24 | 15 | ·
Cc1ccc(CNC(=O)c2ccc(N3CCC4(CC3)CC(c3cccc(Br)c3)=NO4)c([N+](=O)[O-])c2)cc1 | -81 | 99 | -1 | 1 | 0 | 81* | -2%
CC(C(=O)NCc1ccccc1)N(Cc1ccccc1Cl)C(=O)c1snc(C(N)=O)c1N (centres undefined) | -84 | 88 | 1 | 2 | 0 | 84* | 2%
COc1ccc(S(=O)(=O)N2CCOCC2)cc1NC(=O)COc1ncnc2ccccc12 | 3 | 99 | -3 | 3 | -2 | -3 | ·
Cc1c(C)n(CCC(=O)O)c2ccccc12 | -1 | 98 | 0 | 1 | 1 | 1 | ·
NC(=O)Cn1cc(C(=O)C(=O)N2CCOCC2)c2ccccc21 | -4 | 93 | 0 | 2 | 1 | 4 | ·
CCS(=O)(=O)C1=NN2C(=N)/C(=C\c3ccc(SCc4ccco4)o3)C(=O)N=C2S1 | ? | 101 | 0 | 0 | · | -91 | ·
Cc1cccc(NC(=O)C2(C)CC3c4ccccc4C2c2ccccc23)c1C (centres undefined) | -8 | 105 | 0 | 2 | 2 | 8 | 2%
CN1CCc2ccc(NC(=O)c3ccc(C(F)(F)F)cc3)cc2C1 | -82 | 102 | -18 | -1 | 41 | 82* | 2%
CCC(C(=O)N1CCN(c2ncccn2)CC1)c1ccccc1 (centres undefined) | · | 94 | · | 2 | 1 | · | ·
CCN(C[C@H]1N[C@@](C)(C(=O)OC)[C@H]2C(=O)N(Cc3ccccc3)C(=O)[C@@H]12)C(=O)c1ccc(F)cc1 | 17 | 97 | · | 2 | 0 | -17 | ·
CCCCCCCCCOC(=O)C1N2C(=O)[C@@H](NC(=O)COc3ccccc3)[C@H]2SC1(C)C (some centres undefined) | 8 | 92 | 2 | -1 | 0 | -8 | ·
O=C(NC1CCCCC1)C(c1ccncc1)N(C(=O)c1csnn1)c1ccccc1 (centres undefined) | · | 86 | 0 | 2 | 4 | · | ·
O=C(Nc1cccc(NC(=O)c2ccccc2Cl)c1)c1ccc(F)cc1 | -79 | 88 | 1 | 2 | 4 | 79* | -1%
CCCC(=O)NCc1cc(-c2nn(C)c(=O)c3ccccc23)ccc1C | 8 | 100 | 0 | -1 | 7 | -8 | ·
Nc1c(-c2cccs2)cnn1-c1nc(-c2ccc(F)cc2)cs1 | -74 | 100 | 0 | 2 | 31 | 74* | -7%
Cc1ccc(OCc2nc(C#N)c(NCCCn3ccnc3)o2)cc1 | 7 | 93 | 1 | 0 | 15 | -7 | ·
SMILES | SR-BI DiI-HDL act | ABCB6 inh 2 | HIF activator | FXN GAA850 act | AHR activator | SR-BI DiI inh | DiI quencher
Cc1ccc(S(=O)(=O)NC(=O)Nc2cccc([N+](=O)[O-])c2)cc1 | · | 106 | 1 | 1 | -1 | · | ·
COc1ccc(CCNC(=O)c2ccc3c(c2)N(Cc2ccc(C)cc2)CCS3)cc1OC | -75 | 98 | 0 | -2 | 3 | 75* | -10%
CCC1CCCCN1C(=O)CSc1nnc(-c2ccco2)o1 (centres undefined) | -76 | 90 | · | 5 | 17 | 76* | -6%
CC(=O)c1c(C)[nH]c(C(=O)CN2CCN(S(=O)(=O)c3ccc(C(C)C)cc3)CC2)c1C | -14 | 95 | · | 0 | -1 | 14 | ·
CC1(C)CCCC2=C1CC1C(=O)N(N)C(=O)C1C2 (centres undefined) | 0 | 89 | -1 | 0 | 0 | 0 | ·
O=c1ccc2ccc(Oc3ccc([N+](=O)[O-])cc3Cl)cc2o1 | -10 | 125 | · | 1 | 2 | 10 | ·
Cc1ccc(C(C(=O)NC(C)(C)C)N(Cc2cccs2)C(=O)c2ccc3c(c2)OCCO3)cc1 (centres undefined) | 12 | 98 | 0 | -2 | 2 | -12 | 3%
O=C(NC(Cc1ccccc1)C(=O)O)/C(=C\c1ccco1)NC(=O)c1ccccc1Br (centres undefined) | 6 | 100 | 0 | 1 | 2 | -6 | ·
O=C(OCc1ccccc1)N1CCC2CC1c1cc(-c3ccc(F)cc3)ccc12 (centres undefined) | · | 96 | · | -1 | · | · | -4%
Nc1c(C(=O)O)sc2nc(-c3ccccc3)cc(-c3ccc(F)cc3)c12 | · | 101 | 0 | 0 | 2 | · | ·
CCCOc1ccc(-c2nc(C#N)c(NCCCn3ccnc3)o2)cc1 | -17 | 94 | 0 | 0 | 22 | 17 | ·
O=C(c1ccc(S(=O)(=O)NCc2ccco2)cc1)N1CCN(Cc2ccc3c(c2)OCO3)CC1 | -71 | 104 | -1 | -1 | 0 | ? | 0%
CCOC(=O)Cc1csc(NC(=O)COc2ccc(N(C)S(=O)(=O)c3ccc(C)cc3)cc2)n1 | -72 | 95 | 0 | -1 | 1 | ? | ·
Cn1c(/C=C/c2ccc(Br)cc2)c([N+](=O)[O-])c(=O)n(C)c1=O | 1 | 101 | 1 | -2 | 21 | -1 | ·
